ChEMBL document CHEMBL1955800, “Synthesis and biological validation of novel pyrazole derivatives with anticancer activity guided by 3D-QSAR analysis” (Bioorg Med Chem, 2012)

Legend:
[1] = tested on: A549; assay: Growth inhibition of human A549 cells after 48 hrs by MTS assay; format: functional, cell-based; details: A549, 48 h
In short: (§1)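 Seeded at 5 × 10³ cells/well in F12K (A549) or RPMI 1640 (NCI-H23) with 10% FBS, 37 °C, 5% CO₂, 3 h, then exposed 48 h to compounds at final 100–0.2 µM (10 mM DMSO stocks, 1% DMSO constant). MTS reagent added and incubated at 37 °C. Formazan from metabolically active cells measured, growth relative to untreated control, IC50 derived.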

[2] = tested on: A549; assay: Antiproliferative activity against human A549 cells after 48 hrs by BrdU assay; format: functional, cell-based; details: A549, 48 h
In short: (§2)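 Seeded at 5 × 10³ cells/well in RPMI 1640 + 10% FBS, 37 °C, 5% CO₂, 3 h. Compounds from 10 mM DMSO stocks, final 100–0.2 µM with 1% DMSO, 48 h. BrdU (final 10 µM) added for 3 h, then cells fixed and DNA denatured 30 min rt, ELISA absorbance read. DNA synthesis reduction relative to untreated cells, IC50 by curve fit.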

[3] = tested on: NCI-H23; assay: Growth inhibition of human NCI-H23 cells after 48 hrs by MTS assay; format: functional, cell-based; details: NCI-H23, 48 h; in short: as §1
[4] = tested on: NCI-H23; assay: Antiproliferative activity against human NCI-H23 cells after 48 hrs by BrdU assay; format: functional, cell-based; details: NCI-H23, 48 h; in short: as §2
[5] = Solubility of the compound in DMSO; format: physicochemical

Row | SMILES | IC50 ([1]; read-out: IC50) [µM] | IC50 ([1]; read-out: pIC50 (converted)) [µM] | IC50 [2] [µM] | IC50 [3] [µM] | IC50 [4] [µM] | solubility [5]
1 | O=C(N/N=C/c1cccc(O)c1O)c1cc(-c2ccc(Cl)cc2)nn1Cc1ccc(Cl)nc1 | 5.2 | 5.25 | 0.7 | 3.35 | 0.57 | –
2 | CC(C)(C)c1ccc(Cn2nc(-c3ccc(Cl)cc3)cc2C(=O)N/N=C/c2cccc(O)c2O)cc1 | 7.8 | 7.76 | 0.4 | 3.91 | 0.3 | –
3 | O=C(N/N=C/c1ccc(F)cc1F)c1cc(-c2ccc(Cl)cc2)nn1Cc1ccc(Cl)nc1 | 16 | 15.8 | 9.05 | 13.5 | 7.86 | –
4 | CC(C)(C)c1ccc(Cn2nc(-c3ccc(Cl)cc3)cc2C(=O)N/N=C/c2ccc(F)cc2F)cc1 | > 100 | > 100 | > 100 | > 100 | 21.9 | –
5 | N#Cc1ccc(/C=N/NC(=O)c2cc(-c3ccc(Cl)cc3)nn2Cc2ccc(Cl)nc2)cc1 | > 100 | > 100 | > 100 | > 100 | > 100 | Insoluble
6 | N=C(NO)c1cc(-c2ccc(Cl)cc2)nn1Cc1ccc(Cl)nc1 | 50.5 | 50.1 | 38.3 | 44.4 | 27.9 | –
7 | CC(C)(C)c1ccc(Cn2nc(-c3ccc(Cl)cc3)cc2C(=N)NO)cc1 | 17.7 | 17.8 | 17 | 16.5 | 12.3 | –
8 | CC(C)(C)c1ccc(Cn2nc(-c3ccc(Cl)cc3)cc2/C(N)=N/OC(=O)c2cccc(O)c2O)cc1 | 83.2 | 83.2 | 26.8 | 21.9 | 15.6 | –
9 | CC(C)(C)c1ccc(Cn2nc(-c3ccc(Cl)cc3)cc2-c2noc(-c3cccc(O)c3O)n2)cc1 | > 100 | > 100 | 1.54 | > 100 | 0.36 | –
10 | O=C(N/N=C/c1ccccc1O)c1cc(-c2ccc(Cl)cc2)nn1Cc1ccc(Cl)nc1 | – | – | – | 3.04 | 0.27 | –
